{"source": "ChEMBL document CHEMBL3286382", "about": "“Synthesis and biological evaluation of imidazo[1,2-a]pyrimidines and imidazo[1,2-a]pyridines as new inhibitors of the Wnt/β-catenin signaling” (Eur J Med Chem, 2014)", "key": {"Danio rerio [1]": {"species_on_record": "Danio rerio", "assay": "Toxicity in zebrafish larvae assessed as mortality at 1 uM treated for 7 days", "type": "organism-based", "details": "in vivo, 168 h", "method_in_brief": "(§1)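 Wild-type zebrafish larvae raised under standard conditions were exposed to compounds dissolved in E3 medium. The medium containing compound was renewed every day for 7 days. The read-out was survival rate (mortality) at the end of exposure.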"}, "HT-29 [2]": {"system": "HT-29", "assay": "Inhibition of Wnt signaling in human HT29 cells assessed as inhibition of beta-catenin-mediated Tcf/Lef transcriptional activity after 24 hrs by dual luciferase reporter gene assay relative to control", "type": "cell-based", "details": "HT-29, 24 h"}, "HepG2": {"system": "HepG2", "assay": "Antiproliferative activity against human HepG2 cells after 72 hrs by MTT assay", "type": "functional", "details": "HepG2, 72 h", "method_in_brief": "(§2)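 Cells grown in DMEM with 10% FBS, penicillin G, streptomycin and L-glutamine, seeded 7 x 10^3 per well, left 24 h, then exposed to scalar concentrations in complete medium for 72 h at 37 °C, 5% CO2. Viability read by MTT; IC50 taken as the concentration giving 50% inhibition of proliferation.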"}, "A549": {"system": "A549", "assay": "Antiproliferative activity against human A549 cells after 72 hrs by MTT assay", "type": "functional", "details": "A549, 72 h", "method_in_brief": "as §2"}, "Danio rerio [3]": {"species_on_record": "Danio rerio", "assay": "Inhibition of Wnt/beta-catenin signaling in zebrafish larvae assessed as inhibition of Tcf/Lef transcriptional activity measured as thinner intestine at 1 uM after 72 hrs by GFP reporter assay", "type": "functional, organism-based", "method_in_brief": "(§3)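 TCF/LEF-GFP reporter zebrafish were exposed from 24 hours post-fertilization for 72 h, with compounds dissolved in E3 medium that was renewed daily. GFP in the head and intestine was imaged by fluorescence stereomicroscope at 8X, alongside bright-field images.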"}, "Danio rerio [4]": {"species_on_record": "Danio rerio", "assay": "Toxicity in zebrafish larvae assessed as mortality at 5 to 25 uM treated for 7 days", "type": "organism-based", "details": "in vivo, 168 h", "method_in_brief": "as §1"}, "HT-29 [5]": {"system": "HT-29", "assay": "Antiproliferative activity against human HT-29 cells after 72 hrs by MTT assay", "type": "functional", "details": "HT-29, 72 h", "method_in_brief": "as §2"}, "LoVo": {"system": "LoVo", "assay": "Antiproliferative activity against human LoVo cells after 72 hrs by MTT assay", "type": "functional", "method_in_brief": "as §2"}, "HT-29 [6]": {"system": "HT-29", "assay": "Inhibition of Wnt/beta-catenin signaling in human HT29 cells assessed as decrease in TCF4 mRNA expression at 25 uM after 24 hrs by quantitative real-time PCR assay", "type": "cell-based", "method_in_brief": "(§4)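 Total RNA was extracted with TRIzol from HT-29 cells treated for 24 h. Transcripts were measured by real-time RT-PCR with GUS as the reference gene, and expression was expressed relative to untreated cells.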"}, "HT-29 [7]": {"system": "HT-29", "assay": "Inhibition of Wnt/beta-catenin signaling in human HT29 cells assessed as increase in phosphorylated c-myc level at 25 uM after 24 hrs by Western blot analysis", "type": "cell-based", "method_in_brief": "(§5)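 After 24 h exposure, HT-29 cells were washed in cold PBS, lysed on ice for 30 min and cleared at 15 000 g, 4 °C. 10 µg protein was run on 12% SDS-PAGE and transferred to PVDF. Blots were probed with specific primary antibodies, then peroxidase-labelled secondaries, and developed by ECL. β-actin re-probing served as the loading control.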"}, "HT-29 [8]": {"system": "HT-29", "assay": "Cell cycle arrest in human HT-29 cells assessed as reduction of cells in S phase at 25 uM after 24 hrs by flow cytometry", "type": "functional, cell-based", "method_in_brief": "(§6)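 Exponentially growing HT-29 cells (1.5 × 10^5) were treated with the compounds for 24 h, then collected and fixed in ice-cold 70% ethanol. Fixed cells were treated with lysis buffer holding RNase A and 0.1% Triton X-100, stained with PI and analysed for DNA content by flow cytometry.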"}, "HT-29 [9]": {"system": "HT-29", "assay": "Cell cycle arrest in human HT-29 cells assessed as accumulation of cells at G1 phase at 25 uM after 24 hrs by flow cytometry", "type": "functional, cell-based", "method_in_brief": "as §6"}, "HT-29 [10]": {"system": "HT-29", "assay": "Inhibition of Wnt/beta-catenin signaling in human HT29 cells assessed as downregulation of cyclin D1 protein expression at 25 uM after 24 hrs by Western blot analysis", "type": "cell-based", "method_in_brief": "as §5"}, "Danio rerio [11]": {"species_on_record": "Danio rerio", "assay": "Inhibition of Wnt/beta-catenin signaling in zebrafish larvae assessed as inhibition of Tcf/Lef transcriptional activity measured as thinner intestine at 10 uM after 72 hrs by GFP reporter assay", "type": "functional, organism-based", "method_in_brief": "as §3"}, "Danio rerio [12]": {"system": "Danio rerio", "assay": "Inhibition of Wnt/beta-catenin signaling in zebrafish larvae assessed as inhibition of Tcf/Lef transcriptional activity measured as pericardial edema at 10 uM after 72 hrs by GFP reporter assay", "type": "functional, organism-based", "method_in_brief": "as §3"}, "HT-29 [13]": {"system": "HT-29", "assay": "Inhibition of Wnt signaling in human HT29 cells assessed as inhibition of beta-catenin-mediated Tcf/Lef transcriptional activity at 25 uM after 24 hrs by dual luciferase reporter gene assay relative to control in presence of GSK-3beta inhibitor LiCl", "type": "cell-based", "method_in_brief": "(§7)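 HT-29 cells (1.4 x 10^4) were co-transfected with 1 µg BAT-LUX, which carries 7 TCF sites and the siamois promoter driving firefly luciferase, plus 1 µg Renilla vector. Cells were then treated at 37 °C for 24 h, with or without the GSK-3β inhibitor LiCl. Dual-Glo readout; values are the mean firefly/Renilla ratio.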"}, "HT-29 [14]": {"system": "HT-29", "assay": "Inhibition of Wnt/beta-catenin signaling in human HT29 cells assessed as GSK3-beta dephosphorylation at Ser21/Ser9 residues at 25 uM after 24 hrs by Western blot analysis", "type": "cell-based", "method_in_brief": "as §5"}, "HT-29 [15]": {"system": "HT-29", "assay": "Inhibition of Wnt signaling in human HT29 cells assessed as beta-catenin dephosphorylation at S33/37/T41 residues at 25 uM after 24 hrs by Western blot analysis", "type": "cell-based", "method_in_brief": "as §5"}, "HT-29 [16]": {"system": "HT-29", "assay": "Inhibition of Wnt/beta-catenin signaling in human HT29 cells assessed as decrease in TCF1 protein level at 25 uM after 24 hrs by Western blot analysis", "type": "cell-based", "method_in_brief": "as §5"}, "Danio rerio [17]": {"species_on_record": "Danio rerio", "assay": "Inhibition of Wnt/beta-catenin signaling in zebrafish larvae assessed as inhibition of Tcf/Lef transcriptional activity measured as dysmorphic craniofacial features at 10 uM after 72 hrs by GFP reporter assay", "type": "functional, organism-based", "method_in_brief": "as §3"}, "HT-29 [18]": {"system": "HT-29", "assay": "Inhibition of Wnt/beta-catenin signaling in human HT29 cells assessed as increase in p21 protein expression at 25 uM after 24 hrs by Western blot analysis", "type": "cell-based", "method_in_brief": "as §5"}, "HT-29 [19]": {"system": "HT-29", "assay": "Inhibition of Wnt/beta-catenin signaling in human HT29 cells assessed as […] in axin2 mRNA expression at 25 uM after 24 hrs by quantitative real-time PCR assay", "type": "cell-based", "method_in_brief": "as §4"}, "HT-29 [20]": {"system": "HT-29", "assay": "Inhibition of Wnt/beta-catenin signaling in human HT29 cells assessed as downregulation of cyclin B1 protein expression at 25 uM after 24 hrs by Western blot analysis", "type": "cell-based", "method_in_brief": "as §5"}, "HT-29 [21]": {"system": "HT-29", "assay": "Inhibition of Wnt/beta-catenin signaling in human HT29 cells assessed as effect on c-myc mRNA expression at 25 uM after 24 hrs by quantitative real-time PCR assay", "type": "cell-based", "method_in_brief": "as §4"}, "HT-29 [22]": {"system": "HT-29", "assay": "Inhibition of Wnt signaling in human HT29 cells assessed as inhibition of beta-catenin-mediated Tcf/Lef transcriptional activity at 25 uM after 24 hrs by dual luciferase reporter gene assay relative to control", "type": "cell-based", "method_in_brief": "as §7"}, "HT-29 [23]": {"system": "HT-29", "assay": "Cell cycle arrest in human HT-29 cells assessed as reduction of cells in G2/M phase at 25 uM after 24 hrs by flow cytometry", "type": "functional, cell-based", "method_in_brief": "as §6"}, "[24]": {"assay": "Antiproliferative activity against human fibroblasts after 72 hrs by MTT assay", "type": "cell-based, Fibroblast"}, "Danio rerio [25]": {"species_on_record": "Danio rerio", "assay": "Toxicity in zebrafish larvae assessed as mortality at 25 uM treated for 7 days", "type": "organism-based", "details": "in vivo, 168 h", "method_in_brief": "as §1"}}, "note": "Active and inactive are the calls of the source. The calls are words filed in the database; no cut-off is given here."}
{"molecule": "CC(=O)Nc1cc(=O)n(Cc2ccccc2)c(SCc2ccccc2)n1", "values": [{"measurement": "Activity", "setting": "Danio rerio [1]", "value": "Non-toxic"}, {"measurement": "IC50", "setting": "HT-29 [2]", "value": 35.6, "unit": "µM"}, {"measurement": "GI50", "setting": "HepG2", "value": 71.7, "unit": "µM"}, {"measurement": "GI50", "setting": "A549", "value": 50.4, "unit": "µM"}, {"measurement": "inhibition", "setting": "Danio rerio [3]", "value": "Active"}, {"measurement": "Activity", "setting": "Danio rerio [4]", "value": "Toxic"}, {"measurement": "GI50", "setting": "HT-29 [5]", "value": 79.3, "unit": "µM"}, {"measurement": "GI50", "setting": "LoVo", "value": 56.3, "unit": "µM"}]}
{"molecule": "Cc1ccn2cc(-c3ccc(N(Cc4ccccc4)Cc4ccccc4)cc3)nc2c1", "values": [{"measurement": "inhibition", "setting": "HT-29 [6]", "value": "Active"}, {"measurement": "inhibition", "setting": "HT-29 [7]", "value": "Active"}, {"measurement": "IC50", "setting": "HT-29 [2]", "value": 24.1, "unit": "µM"}, {"measurement": "Activity", "setting": "HT-29 [8]", "value": "Active"}, {"measurement": "Activity", "setting": "HT-29 [9]", "value": "Active"}, {"measurement": "inhibition", "setting": "HT-29 [10]", "value": "Active"}, {"measurement": "inhibition", "setting": "Danio rerio [11]", "value": "Active"}, {"measurement": "inhibition", "setting": "Danio rerio [12]", "value": "Active"}, {"measurement": "inhibition", "setting": "HT-29 [13]", "value": "Active"}, {"measurement": "inhibition", "setting": "HT-29 [14]", "value": "inactive"}, {"measurement": "inhibition", "setting": "HT-29 [15]", "value": "Active"}, {"measurement": "inhibition", "setting": "HT-29 [16]", "value": "Active"}, {"measurement": "inhibition", "setting": "Danio rerio [17]", "value": "Active"}, {"measurement": "inhibition", "setting": "HT-29 [18]", "value": "Active"}, {"measurement": "GI50", "setting": "HepG2", "value": 18.4, "unit": "µM"}, {"measurement": "GI50", "setting": "A549", "value": 17.2, "unit": "µM"}, {"measurement": "inhibition", "setting": "HT-29 [19]", "value": "Active"}, {"measurement": "inhibition", "setting": "HT-29 [20]", "value": "Active"}, {"measurement": "inhibition", "setting": "HT-29 [21]", "value": "inactive"}, {"measurement": "inhibition", "setting": "HT-29 [22]", "value": "Active"}, {"measurement": "GI50", "setting": "HT-29 [5]", "value": 6.9, "unit": "µM"}, {"measurement": "Activity", "setting": "HT-29 [23]", "value": "Active"}, {"measurement": "GI50", "setting": "LoVo", "value": 5.7, "unit": "µM"}, {"measurement": "GI50 at 72 h", "setting": "[24]", "value": 52.3, "unit": "µM"}, {"measurement": "Activity", "setting": "Danio rerio [25]", "value": "Toxic"}]}
